Measurements reported in PubChem BioAssay AID540337 (Southern Research Specialized Biocontainment Screening …, 2011).
Values belong to the compound of their own block, whether it stands above or below them. The source made the active and inactive calls.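 Rule for the calls: active = at least 50% inhibition of virus-induced cell damage; inactive = the rest.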

System: HEp-2 RSV Long CPE inhibition, luminescence
Test: antiviral protection of cells from RSV – synthesized compounds, set 12, CPE, dose response (AID 540337)
Summary of the method: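 Replicates: triplicate wells per concentration; material: RSV Long-infected HEp-2 cells; technique: luminescent CPE read-out; read-out: % CPE inhibition scaled to virus-only and uninfected wells, IC50; incubation: 6 d at 37 °C; control set: uninfected cell-only wells and virus-infected wells without compound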

Structure (SMILES): COCCCNC(=O)c1ccc(Cn2c(=O)c3ccccc3n(CCc3ccc(C(F)(F)F)cc3)c2=O)cc1
- IC50: > 50 µM (inactive)

Structure (SMILES): COCCCNC(=O)c1ccc(Cn2c(=O)c3ccccc3n(CCc3ccc(C)cc3)c2=O)cc1
- IC50: > 50 µM (inactive)

Structure (SMILES): COCCCNC(=O)c1ccc(Cn2c(=O)c3ccccc3n(Cc3cccnc3)c2=O)cc1
- IC50: > 50 µM (inactive)

The remaining lines, values ahead:

- IC50: > 50 µM (inactive)
Structure (SMILES): COCCCNC(=O)c1ccc(Cn2c(=O)c3ccccc3n(CC3CCCCC3)c2=O)cc1

- IC50: 2.5 µM
Structure (SMILES): COCCCNC(=O)c1ccc(Cn2c(=O)c3ccccc3n(Cc3ccc(C)cc3)c2=O)cc1

- IC50: > 50 µM (inactive)
Structure (SMILES): COCCCNC(=O)c1ccc(Cn2c(=O)c3ccccc3n(CCc3ccc(Br)cc3)c2=O)cc1

- IC50: > 50 µM (inactive)
Structure (SMILES): COCCCNC(=O)c1ccc(Cn2c(=O)c3ccccc3n(Cc3ccccn3)c2=O)cc1
